The source made the active and inactive calls. No cut-off for these calls is given here.
System: PBMC
Assay: Immunomodulatory activity in human PBMCs assessed as reduction in PMA/ionomycin-induced TNFalpha release at 20 uM incubated for 18 hrs by multiplexed cytokine assay
Type: functional, cell-based
Summary of the method: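 Ficoll-isolated human PBMC, 1 × 10^6 cells per well, treated with 20 μM compound (DMSO ≤0.1%) plus PMA 3.33 ng/mL and ionomycin 500 nM for 18 h at 37 °C, 5% CO2. Cell-free supernatant cytokines measured by CBA human inflammatory kit on a flow cytometer against recombinant standards. Reported as % of PMA/ionomycin-only release; duplicates, three experiments, three donors.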

CCOC(=O)CC[C@@H](NC(=O)[C@H](C)NC(=O)CNC(=O)c1cc2ccccc2[nH]1)C(N)=O
Activity: Active

Source: ChEMBL document CHEMBL2163344, “Immunomodulatory properties of novel nucleotide oligomerization domain 2 (nod2) agonistic desmuramyldipeptides” (J Med Chem, 2012)
